Among the data in ChEMBL document CHEMBL4024760, “Specific Inhibition of Bacterial β-Glucuronidase by Pyrazolo[4,3-c]quinoline Derivatives via a pH-Dependent Manner To Suppress Chemotherapy-Induced Intestinal Toxicity” (J Med Chem, 2017) are Activity, activity and IC50 values, retold here.

One data set concerns Escherichia coli. The data set can be described thus: Inhibition of N-terminal His-tagged Escherichia coli beta-glucuronidase expressed in Escherichia coli BL21 (DE3) assessed as residual activity using pNPG as substrate at 10 uM preincubated for 30 mins followed by substrate addition measured after 1 hr relative to control. The method, boiled down: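 Purified E. coli βG (20 ng) preincubated with 10 μM compound for 30 min at 37 °C in PBS pH 7.5 with 10% DMSO and 0.05% BSA. pNPG (20 mM stock) then added for 1 h, quenched with 2 N NaOH, and read at OD405. Result given as % activity versus a 10% DMSO control; n = 3.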

A further data set addresses T1, beta-glucuronidase (Homo sapiens, UniProt P08236).
T1 sequence (P08236 whole entry): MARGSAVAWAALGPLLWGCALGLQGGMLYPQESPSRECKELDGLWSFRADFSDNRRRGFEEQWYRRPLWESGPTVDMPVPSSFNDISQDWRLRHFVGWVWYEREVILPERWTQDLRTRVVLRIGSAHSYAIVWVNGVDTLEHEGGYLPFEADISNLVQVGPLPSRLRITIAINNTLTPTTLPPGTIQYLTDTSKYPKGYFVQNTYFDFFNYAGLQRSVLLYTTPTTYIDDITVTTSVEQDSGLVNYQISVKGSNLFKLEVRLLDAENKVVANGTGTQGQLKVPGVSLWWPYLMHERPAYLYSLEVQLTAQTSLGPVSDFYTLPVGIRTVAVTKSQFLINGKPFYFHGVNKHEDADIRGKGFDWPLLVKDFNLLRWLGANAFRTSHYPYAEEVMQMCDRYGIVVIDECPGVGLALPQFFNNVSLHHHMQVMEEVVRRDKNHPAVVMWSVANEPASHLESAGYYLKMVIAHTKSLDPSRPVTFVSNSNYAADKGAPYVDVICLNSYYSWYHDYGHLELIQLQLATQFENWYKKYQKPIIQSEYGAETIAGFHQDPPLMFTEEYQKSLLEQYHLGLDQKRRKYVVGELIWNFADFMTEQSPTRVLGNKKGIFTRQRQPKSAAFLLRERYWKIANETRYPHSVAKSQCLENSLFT
The data set can be described thus: Inhibition of N-terminal His-tagged human beta-glucuronidase expressed in Escherichia coli BL21 (DE3) assessed as residual activity using pNPG as substrate at 10 uM preincubated for 30 mins followed by substrate addition measured after 1 hr relative to control. The conditions noted are these: probe pNPG, read-out: Activity.

A short description of data set [1]: Inhibition of N-terminal His-tagged Escherichia coli beta-glucuronidase expressed in Escherichia coli BL21 (DE3) using pNPG as substrate preincubated for 30 mins followed by substrate addition measured after 1 hr. The method, boiled down:
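Purified E. coli βG (20 ng) preincubated 30 min at 37 °C with compound (0.64–10 000 nM) in PBS pH 7.5 containing 10% DMSO and 0.05% BSA. pNPG (20 mM stock) then added for 1 h, quenched with 2 N NaOH, and pNP read at 405 nm. IC50 derived from a four-parameter curve fit; SD of n = 3.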

As for `NC(=S)N/N=C/c1ccc2cc(F)ccc2n1`, the Activity in the data set on Escherichia coli was 112%. Moreover, at beta-glucuronidase, the activity at 1 h, 10 µM was found to be 78.5%.

Turning to `Nc1n[nH]c2c1c(Nc1ccccc1O)nc1ccccc12`, the Activity in the data set with Escherichia coli came to 12%. Besides, the activity at 1 h, 10 µM at beta-glucuronidase was 85.6%. The compound also displayed an IC50 in data set [1] of 613 nM.

Regarding `Nc1n[nH]c2c1c(Nc1ccc(C(F)(F)F)cc1)nc1ccccc12`, in the data set on Escherichia coli, the Activity was found to be 5.66%. Besides, the activity at 1 h, 10 µM on beta-glucuronidase was determined as 101%. In data set [1], this compound gave an IC50 of 98.2 nM.

`CNC(=S)N/N=C1\C(=O)c2ccccc2-c2occc21`: the Activity in the data set on Escherichia coli is 104%. Besides, the activity at 1 h, 10 µM on beta-glucuronidase is 86.8%.

Take `Cc1cccc2c1nc(Nc1ccc(Cl)cc1)c1c(N)n[nH]c12`: the Activity with Escherichia coli turned out to be 9.04%. The activity at 1 h, 10 µM at beta-glucuronidase amounted to 88.3%. The IC50 in data set [1] came out at 238 nM.

As for `O=C1S/C(=C/c2ccc3cc(F)ccc3n2)C(=O)N1CCN1CCCC1`, the Activity in the data set with Escherichia coli turned out to be 99.2%. The activity at 1 h, 10 µM on beta-glucuronidase worked out at 102%.

In the case of `COc1ccc(-c2cc3ccccc3nc2C2CC(c3cc(OC)c(OC)c(OC)c3)=NN2C(N)=S)cc1` (centres undefined), the Activity with Escherichia coli is 114%. For the same compound, the activity at 1 h, 10 µM at beta-glucuronidase was found to be 89.5%.

Consider `c1ccc2c(c1)c1nonc1c1ccoc21`, for which the Activity with Escherichia coli was determined as 111%. In addition, the activity at 1 h, 10 µM at beta-glucuronidase amounted to 82.7%.

On to `COc1cc(/C=C2\CN(C(=O)CN(C)C)C/C(=C\c3cc(OC)c(OC)c(OC)c3)C2=O)cc(OC)c1OC`, for which the Activity with Escherichia coli came to 34.1%. Also, the activity at 1 h, 10 µM on beta-glucuronidase came to 92.4%.

For `CC(=O)c1ccc(Nc2nc3ccccc3c3[nH]nc(N)c23)cc1`, the Activity with Escherichia coli was 6%. The activity at 1 h, 10 µM on beta-glucuronidase amounted to 83.4%. In data set [1], this compound displayed an IC50 of 133 nM.

As for `Nc1n[nH]c2c1c(Nc1ccc([N+](=O)[O-])cc1)nc1ccccc12`, the Activity with Escherichia coli stood at 46.5%. The activity at 1 h, 10 µM on beta-glucuronidase is 90.9%. Besides, inhibition in data set [1] was half-maximal at 9200 nM (IC50).

In the case of `Fc1ccc(-c2cc(-c3ccc4cc(F)ccc4n3)nn2-c2ccccc2)cc1`, the Activity in the data set on Escherichia coli is 114%. At beta-glucuronidase, the activity at 1 h, 10 µM was 82.2%.

`CCOC(=O)CSc1nc2ccccc2c2sc(C(=O)OCC)c(N)c12`: the Activity in the data set with Escherichia coli is 101%. Moreover, the activity at 1 h, 10 µM on beta-glucuronidase came to 108%.

With `Nc1n[nH]c2c1c(Nc1ccccc1Cl)nc1ccccc12`, the Activity in the data set on Escherichia coli came out at 10.3%. Besides, the activity at 1 h, 10 µM on beta-glucuronidase amounted to 79.8%. This compound displayed a half-inhibitory concentration (IC50) in data set [1] of 281 nM.

With `O=C1c2ccccc2-c2c(N3CCC(O)CC3)nc3ccccc3c21`, the Activity in the data set with Escherichia coli was 74.9%. The activity at 1 h, 10 µM at beta-glucuronidase came out at 80.6%.

On to `COc1ccc(-c2nc3c4ccoc4c4ccccc4c3[nH]2)cc1`, for which, in the data set with Escherichia coli, the Activity was determined as 112%. Besides, the activity at 1 h, 10 µM at beta-glucuronidase worked out at 85.4%.

`Nc1n[nH]c2c1c(Nc1ccc(C(=O)O)cc1)nc1ccccc12`: the Activity in the data set with Escherichia coli was determined as 19%. In addition, at beta-glucuronidase, the activity at 1 h, 10 µM came to 102%. This compound also yielded an IC50 in data set [1] of 154 nM.

On to `CCOC(=O)CN1C(=O)S/C(=C/c2ccc3cc(F)ccc3n2)C1=O`, for which, in the data set with Escherichia coli, the Activity amounted to 111%. Also, the activity at 1 h, 10 µM at beta-glucuronidase was determined as 87.9%.

As for `Nc1n[nH]c2c1c(Nc1cccc(O)c1)nc1ccccc12`, the Activity with Escherichia coli was determined as 6%. Also, the activity at 1 h, 10 µM at beta-glucuronidase was 78.3%. Further, the IC50 in data set [1] is 884 nM.

In the case of `Nc1n[nH]c2c1c(Nc1ccc(O)cc1)nc1ccccc12`, the Activity in the data set on Escherichia coli is 8.67%. Also, the activity at 1 h, 10 µM at beta-glucuronidase was 106%. In data set [1], this compound came in with a half-inhibitory concentration (IC50) of 626 nM.

`CN(C)CCCN1C(=O)S/C(=C/c2ccc3cc(F)ccc3n2)C1=O`: in the data set with Escherichia coli, the Activity came out at 112%. Also, the activity at 1 h, 10 µM at beta-glucuronidase is 80.2%.

Take `Nc1n[nH]c2c1c(Nc1ccccc1)nc1ccccc12`: the Activity in the data set with Escherichia coli stood at 2.33%. The activity at 1 h, 10 µM at beta-glucuronidase came to 106%.

Consider `CCN(CC)CCNC(=O)c1ccc(/N=C2/c3ccccc3C(=O)c3c2ccn3Cc2ccccc2)cc1`, for which the Activity with Escherichia coli is 87.4%. Moreover, at beta-glucuronidase, the activity at 1 h, 10 µM worked out at 86.9%.

Turning to `COc1cc(/C=C2\CNC/C(=C\c3cc(OC)c(OC)c(OC)c3)C2=O)cc(OC)c1OC`, in the data set on Escherichia coli, the Activity came to 111%. The activity at 1 h, 10 µM on beta-glucuronidase was 107%.

As for `Fc1ccc(-c2cc(-c3ccc4cc(F)ccc4n3)n(-c3ccccc3)n2)cc1`, the Activity in the data set with Escherichia coli stood at 113%. The activity at 1 h, 10 µM on beta-glucuronidase is 88.9%.

On to `Cc1cc2c(n1CCCN(C)CCCn1c(C)cc3c1C(=O)c1ccccc1C3=O)C(=O)c1ccccc1C2=O`, for which the Activity in the data set on Escherichia coli is 73.5%. The activity at 1 h, 10 µM on beta-glucuronidase was 79.8%.

Regarding `Cc1ccccc1Nc1nc2ccccc2c2[nH]nc(N)c12`, the Activity in the data set with Escherichia coli was found to be 14.8%. The activity at 1 h, 10 µM at beta-glucuronidase was found to be 93.6%. In addition, in data set [1], the midpoint of inhibition, the IC50, lay at 673 nM.

As for `Cc1cccc(Nc2nc3ccccc3c3[nH]nc(N)c23)c1`, the Activity with Escherichia coli amounted to 80.7%. The activity at 1 h, 10 µM at beta-glucuronidase was 86.5%. Further, in data set [1], the concentration for half-maximal inhibition (IC50) was > 10000 nM.

Consider `O=C(O)CN1C(=O)S/C(=C/c2ccc3cc(F)ccc3n2)C1=O`, for which the Activity in the data set with Escherichia coli was determined as 109%. Further, the activity at 1 h, 10 µM on beta-glucuronidase was determined as 85.9%.

For the compound `O=C(O)[C@@H](O)[C@H]1OC(=O)[C@H](O)[C@H]1O` [D-SACCHARIC ACID 1,4-LACTONE], in the data set on Escherichia coli, the Activity worked out at 75.7%. On beta-glucuronidase, the activity at 1 h, 10 µM stood at 33.5%. For the same compound, the IC50 in data set [1] was > 10000 nM.

Regarding `Nc1n[nH]c2c1cnc1ccccc12`, the Activity with Escherichia coli worked out at 99.3%. In addition, at beta-glucuronidase, the activity at 1 h, 10 µM was 79.4%.

Take `Nc1n[nH]c2c1c(O)nc1ccccc12`: the Activity with Escherichia coli was found to be 99%. Also, at beta-glucuronidase, the activity at 1 h, 10 µM is 83%.

`CCOc1ccc(NC(=S)N(CCO)Cc2cc3cc(C)cc(C)c3[nH]c2=O)cc1`: the Activity in the data set with Escherichia coli came out at 8.83%. This compound registered a 50% inhibitory concentration (IC50) in data set [1] of 846 nM.

Consider `COc1ccc(-c2cc3cc(F)ccc3nc2/C=C2\SC(=O)NC2=O)cc1`, for which the Activity with Escherichia coli turned out to be 99.1%. Further, the activity at 1 h, 10 µM on beta-glucuronidase was 84.6%.

For `Cc1ccc(Nc2nc3c(C)cccc3c3[nH]nc(N)c23)cc1`, the Activity in the data set with Escherichia coli amounted to 6.8%. Further, the activity at 1 h, 10 µM on beta-glucuronidase was found to be 85.7%. This compound also yielded a 50% inhibitory concentration (IC50) in data set [1] of 24.7 nM.

`Nc1n[nH]c2c1c(Nc1ccc(Cl)cc1)nc1cc(F)ccc12`: in the data set on Escherichia coli, the Activity came out at 6.78%. The activity at 1 h, 10 µM on beta-glucuronidase was found to be 92.8%. This compound had a 50% inhibitory concentration (IC50) in data set [1] of 29.6 nM.

In the case of `Nc1n[nH]c2c1c(N)nc1ccccc12`, the Activity in the data set on Escherichia coli turned out to be 86.3%. Further, the activity at 1 h, 10 µM on beta-glucuronidase stood at 83.9%.

Take `CCOc1nc2ccccc2c2[nH]nc(N)c12`: the Activity in the data set with Escherichia coli worked out at 102%. On beta-glucuronidase, the activity at 1 h, 10 µM amounted to 80.5%.

Regarding `COc1cc(C(=O)C2CC2c2ccc3ccccc3n2)cc(OC)c1OC` (centres undefined), in the data set with Escherichia coli, the Activity stood at 112%. For the same compound, the activity at 1 h, 10 µM on beta-glucuronidase turned out to be 85.4%.

On to `Nc1ccc(Nc2nc3ccccc3c3[nH]nc(N)c23)cc1`, for which the Activity in the data set with Escherichia coli turned out to be 11.3%. Further, at beta-glucuronidase, the activity at 1 h, 10 µM was found to be 62.2%. For the same compound, the IC50 in data set [1] worked out at 598 nM.

Take `O=C1NC(=O)/C(=C\c2ccc3cc(F)ccc3n2)S1`: in the data set with Escherichia coli, the Activity amounted to 115%. Moreover, the activity at 1 h, 10 µM on beta-glucuronidase was found to be 88.9%.

Consider `Fc1ccc2nc(/C=N/NC3=NCCN3)ccc2c1`, for which the Activity in the data set with Escherichia coli was 112%. At beta-glucuronidase, the activity at 1 h, 10 µM worked out at 99%.

Turning to `Nc1n[nH]c2c1c(Nc1cccc(Cl)c1)nc1ccccc12`, the Activity with Escherichia coli was found to be 14.9%. Moreover, the activity at 1 h, 10 µM on beta-glucuronidase came out at 94.1%. The compound further came in with an IC50 in data set [1] of 308 nM.

Consider `O=C1S/C(=C/c2ccc3cc(F)ccc3n2)C(=O)N1CCN1CCCCC1`, for which the Activity in the data set on Escherichia coli turned out to be 107%. Further, the activity at 1 h, 10 µM at beta-glucuronidase came out at 96.5%.
